Assay [1] has as its target T1, Glutathione S-transferase A2 (Homo sapiens, UniProt P09210).
T1 sequence (P09210 whole entry): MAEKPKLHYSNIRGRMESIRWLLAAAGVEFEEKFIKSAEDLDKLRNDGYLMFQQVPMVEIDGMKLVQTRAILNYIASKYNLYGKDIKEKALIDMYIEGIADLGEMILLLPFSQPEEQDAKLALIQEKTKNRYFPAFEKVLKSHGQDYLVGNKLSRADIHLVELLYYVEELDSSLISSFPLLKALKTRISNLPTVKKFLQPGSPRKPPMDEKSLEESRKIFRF
Briefly: Inhibition of human GSTA2 using GSH as substrate after 3 mins by spectrophotometry. In outline:
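Human GST enzyme preincubated with inhibitor (0–200 μM) in 100 mM potassium phosphate pH 6.5 at 37 °C (GSTM1 at 32 ng). Reaction started with GSH (final 2 mM) and followed at 340 nm for 3 min. IC50 by nonlinear regression, mean ± SEM, n = 3. Percent inhibition at 100 μM is not corrected for glutathione conjugate formation.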

In assay [2] the target is Glutathione S-transferase P (Homo sapiens, UniProt P09211). Kind of assay: Inhibition of human GSTP1-1 using GSH as substrate after 3 mins by spectrophotometry.
Sequence of Glutathione S-transferase P (P09211 whole entry): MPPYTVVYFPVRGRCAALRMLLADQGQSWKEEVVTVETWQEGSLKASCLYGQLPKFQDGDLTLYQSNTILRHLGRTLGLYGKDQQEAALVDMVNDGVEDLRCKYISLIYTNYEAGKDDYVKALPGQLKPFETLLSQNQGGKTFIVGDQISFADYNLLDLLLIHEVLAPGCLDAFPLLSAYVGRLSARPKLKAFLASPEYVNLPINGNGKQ

For orientation: IC50 means the concentration that gives 50% inhibition. A higher IC50 goes with weaker potency in that assay. Consider `CC(=O)OCC1CC(O)[C@H](O)C(=O)C1=O` (stereo partly specified), for which the IC50 in assay [1] and in assay [2] was greater than 100 µM throughout. As to `CC(=O)OCC1C[C@@H](O)[C@H](O)C(=O)C1=O` (stereo partly specified), the IC50 in assay [1] and in assay [2] was greater than 100 µM each time. Take `CC(=O)OCC1C[C@H](O)[C@H](O)C(=O)C1=O` (stereo partly specified): the IC50 in assay [1] and in assay [2] was greater than 100 µM throughout.

With `CO[C@@H]1CC(COC(C)=O)C(=O)C(=O)[C@H]1O` (stereo partly specified), the IC50 in assay [1] and in assay [2] was greater than 100 µM in each case.

`CO[C@H]1CC(COC(C)=O)C(=O)C(=O)[C@H]1O` (stereo partly specified): the concentration for half-maximal inhibition (IC50) in assay [1] and in assay [2] was greater than 100 µM each time. Regarding `CO[C@]1(C)O[C@H]2[C@H](O)C(C=O)CC(=O)[C@@H]2O[C@@]1(C)OC` (stereo partly specified), the IC50 in assay [1] is greater than 100 µM.

Values taken from BindingDB's records for doi:10.1021/jm201131n (Academia Sinica, 2011).
